Experimental data: ChEMBL document CHEMBL1124186, “Synthesis and evaluation of tylosin-related macrolides modified at the aldehyde function: a new series of orally effective antibiotics” (1988)
≈ marks a conversion by molar mass, not a printed value.

How the values were obtained:
Rattus norvegicus [1] = assay: Peripheral plasma levels in rats after oral administration of 100 mg/kg dose for 4 hr; format: functional, organism-based; design: dose 100 mg/kg
Method in brief: (§1)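 Rats received 100 mg/kg orally and were sampled for peripheral plasma. Concentrations were measured by Micrococcus luteus agar-diffusion microbiological assay in Antibiotic Medium 1, with zone sizes converted using the standard curve for the appropriate compound. Each value is the average of three rats per time point.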

Mus musculus [2] = assay: Peripheral plasma levels in mice after oral administration of 50 mg/kg dose for 4 hr; format: functional, organism-based; design: dose 50 mg/kg
Method in brief: (§2)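 Mice were given the compound orally and sampled for peripheral plasma at each time point. Plasma was assayed microbiologically against Micrococcus luteus seeded in Antibiotic Medium 1. Inhibition zone sizes were read, and concentrations were calculated from each compound's own standard curve. Each value is the mean of five mice per time point.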

[3] = system: Staphylococcus epidermidis; assay: In vitro antimicrobial activity against aerobic bacteria Streptococcus epi 270; format: functional
Streptococcus [4] = assay: In vitro antimicrobial activity against aerobic bacteria Streptococcus G Kruder; format: functional; details: Streptococcus; read-out: MIC
Streptococcus [5] = assay: In vitro antimicrobial activity against aerobic bacteria Streptococcus D 9960; format: functional
Streptococcus [6] = assay: In vitro antimicrobial activity against aerobic bacteria Streptococcus D 2041; format: functional
Streptococcus [7] = assay: In vitro antimicrobial activity against aerobic bacteria Streptococcus D 8043; format: functional
Streptococcus pyogenes [8] = assay: In vitro antimicrobial activity against Streptococcus pyogenes C203; format: functional
Staphylococcus aureus [9] = assay: In vitro antimicrobial activity against aerobic bacteria Staphylococcus aureus V41; format: functional
Anaerococcus prevotii = assay: In vitro antimicrobial activity against anaerobic bacteria peptococcus prevoti 1281; format: functional
[10] = system: Haemophilus parainfluenzae; assay: In vitro antimicrobial activity against aerobic bacteria Haemophilus parainfluenzae 9796; format: functional
[11] = system: Staphylococcus epidermidis; assay: In vitro antimicrobial activity against aerobic bacteria Streptococcus epi 222; format: functional
Mus musculus [12] = assay: Peripheral plasma levels in mice after oral administration of 50 mg/kg dose for 0.25 hr; format: functional, organism-based; design: dose 50 mg/kg; method in brief: as §2
Streptococcus pyogenes [13] = assay: In vivo effective dose against experimental infections in rodent caused by Streptococcus pyogenes C203 when administered orally; format: functional; details: po
Streptococcus pneumoniae [14] = assay: In vivo activity against experimental infections in mice Streptococcus pneumoniae park when administered sc; format: functional
Bacteroides fragilis [15] = assay: In vitro antimicrobial activity against anaerobic bacteria bacteroides fragilis 1936B,; format: functional
Streptococcus sanguinis = assay: In vitro antimicrobial activity against aerobic bacteria Streptococcus sanguis MX132; format: functional
Rattus norvegicus [16] = assay: Peripheral plasma levels in rats after oral administration of 100 mg/kg dose for 0.5 hr; format: functional, organism-based; design: dose 100 mg/kg; method in brief: as §1
Staphylococcus aureus [17] = assay: In vivo activity against experimental infections in mice Staphylococcus aureus X1 when administered sc; format: functional
[18] = system: Peptoniphilus asaccharolyticus; assay: In vitro antimicrobial activity against anaerobic bacteria peptococcus asaccharolyticus 1302; format: functional
Enterococcus faecium = assay: In vitro antimicrobial activity against Streptococcus faecium X66; format: functional, streptococcus fae-cium
Collinsella aerofaciens = assay: In vitro antimicrobial activity against anaerobic bacteria eubacterium aerofaciens 1235; format: functional
Staphylococcus aureus [19] = assay: In vitro antimicrobial activity against Staphylococcus aureus X1; format: functional
Rattus norvegicus [20] = assay: Peripheral plasma levels in rats after oral administration of 100 mg/kg dose for 1 hr; format: functional, organism-based; design: dose 100 mg/kg; method in brief: as §1
[21] = system: Staphylococcus epidermidis; assay: In vitro antimicrobial activity against Staphylococcus epidermidis EPI1; format: functional
Haemophilus influenzae [22] = assay: In vitro antimicrobial activity against aerobic bacteria Haemophilus influenzae 465; format: functional
Streptococcus pneumoniae [23] = assay: In vitro antimicrobial activity against aerobic bacteria Streptococcus pneumoniae B1-438; format: functional, streptococcus pneum
Clostridium perfringens = assay: In vitro antimicrobial activity against anaerobic bacteria clostridium perfringens 81,; format: functional
Mus musculus [24] = assay: Peripheral plasma levels in mice after oral administration of 50 mg/kg dose for 1 hr; format: functional, organism-based; design: dose 50 mg/kg; method in brief: as §2
Streptococcus pneumoniae [25] = assay: In vitro antimicrobial activity against Streptococcus pneumoniae; format: functional
Staphylococcus aureus [26] = assay: In vivo activity against experimental infections in mice Staphylococcus aureus X1 when administered orally; format: functional; details: po
Streptococcus pyogenes [27] = assay: In vivo effective dose against experimental infections in rodent caused by Streptococcus pyogenes C203 when administered sc; format: functional
Streptococcus [28] = assay: In vitro antimicrobial activity against aerobic bacteria Streptococcus C 24; format: functional
Clostridium septicum = assay: In vitro antimicrobial activity against anaerobic bacteria clostridium septicum 1128; format: functional
Eikenella corrodens = assay: In vitro antimicrobial activity against anaerobic bacteria bacteroides corrodens 1874; format: functional
Fusobacterium = assay: In vitro antimicrobial activity against anaerobic bacteria fusobacterium symbiosum 1470; format: functional
Haemophilus influenzae [29] = assay: In vitro antimicrobial activity against aerobic bacteria Haemophilus influenzae MX366,; format: functional
Staphylococcus aureus [30] = assay: In vitro antimicrobial activity against aerobic bacteria Staphylococcus aureus X400; format: functional
Streptococcus [31] = assay: In vitro antimicrobial activity against aerobic bacteria Streptococcus B 8; format: functional
Mus musculus [32] = assay: Peripheral plasma levels in mice after oral administration of 100 mg/kg dose for 2 hr; format: functional, organism-based; design: dose 100 mg/kg; method in brief: as §2
Staphylococcus aureus [33] = assay: In vitro antimicrobial activity against aerobic bacteria Staphylococcus aureus 513E; format: functional
[34] = In vitro antimicrobial activity against anaerobic bacteria peptostreptococcus intermedius 1264; format: functional
Haemophilus influenzae [35] = assay: In vitro antimicrobial activity against Haemophilus influenzae.; format: functional
Mus musculus [36] = assay: Peripheral plasma levels in mice after oral administration of 100 mg/kg dose for 1 hr; format: functional, organism-based; design: dose 100 mg/kg; method in brief: as §2
Clostridioides difficile = assay: In vitro antimicrobial activity against anaerobic bacteria Clostridium difficile 2994; format: functional
Rattus norvegicus [37] = assay: Peripheral plasma levels in rats after oral administration of 100 mg/kg dose for 0.25 hr; format: functional, organism-based; design: dose 100 mg/kg; method in brief: as §1
Bacteroides fragilis [38] = assay: In vitro antimicrobial activity against anaerobic bacteria bacteroides fragilis 111; format: functional
Staphylococcus aureus [39] = assay: In vitro antimicrobial activity against aerobic bacteria Staphylococcus aureus V140,; format: functional
Streptococcus [40] = assay: In vitro antimicrobial activity against aerobic bacteria Streptococcus B 14; format: functional
Mus musculus [41] = assay: Peripheral plasma levels in mice after oral administration of 50 mg/kg dose for 0.5 hr; format: functional, organism-based; design: dose 50 mg/kg; method in brief: as §2
Phocaeicola vulgatus = assay: In vitro antimicrobial activity against anaerobic bacteria bacteroides vulgatus 1211; format: functional
Mus musculus [42] = assay: Peripheral plasma levels in mice after oral administration of 100 mg/kg dose for 0.25 hr; format: functional, organism-based; design: dose 100 mg/kg; method in brief: as §2
Streptococcus viridans = assay: In vitro antimicrobial activity against aerobic bacteria Streptococcus viridans 9943; format: functional
Streptococcus pneumoniae [43] = assay: In vivo activity against experimental infections in mice Streptococcus pneumoniae park when administered orally; format: functional; details: po
[44] = system: Prevotella melaninogenica; assay: In vitro antimicrobial activity against anaerobic bacteria bacteroides melaninogenicus 2736; format: functional
Staphylococcus aureus [45] = assay: In vitro antimicrobial activity against aerobic bacteria Staphylococcus aureus V135; format: functional
Bacteroides fragilis [46] = assay: In vitro antimicrobial activity against anaerobic bacteria bacteroides fragilis 1877; format: functional
Mus musculus [47] = assay: Peripheral plasma levels in mice after oral administration of 100 mg/kg dose for 4 hr; format: functional, organism-based; design: dose 100 mg/kg; method in brief: as §2
[48] = system: Bacteroides thetaiotaomicron; assay: In vitro antimicrobial activity against anaerobic bacteria bacteroides thetaiotaomicron 1438; format: functional
Rattus norvegicus [49] = assay: Peripheral plasma levels in rats after oral administration of 100 mg/kg dose for 2 hr; format: functional, organism-based; design: dose 100 mg/kg; method in brief: as §1
[50] = system: Peptostreptococcus anaerobius; assay: In vitro antimicrobial activity against anaerobic bacteria eubacterium peptostreptococcus anaerobius 1428,; format: functional
Streptococcus [51] = assay: In vitro antimicrobial activity against aerobic bacteria Streptococcus B 5; format: functional
Mus musculus [52] = assay: Peripheral plasma levels in mice after oral administration of 100 mg/kg dose for 0.5 hr; format: functional, organism-based; design: dose 100 mg/kg; method in brief: as §2
Cutibacterium acnes = assay: In vitro antimicrobial activity against anaerobic bacteria propionibacterium acnes 79; format: functional
[53] = system: Prevotella melaninogenica; assay: In vitro antimicrobial activity against anaerobic bacteria bacteroides melaninogenicus 1856,; format: functional
Mus musculus [54] = assay: Peripheral plasma levels in mice after oral administration of 50 mg/kg dose for 2 hr; format: functional, organism-based; design: dose 50 mg/kg; method in brief: as §2
Haemophilus influenzae [55] = assay: In vitro antimicrobial activity against aerobic bacteria Haemophilus influenzae 76; format: functional
[56] = system: Fusobacterium necrophorum; assay: In vitro antimicrobial activity against anaerobic bacteria usobacterium necrophorum 6054A; format: functional
Chlamydia trachomatis = assay: In vitro antimicrobial activity against chlamydia trachomatis.; format: functional

CC[C@H]1OC(=O)C[C@@H](O)[C@H](C)[C@@H](O[C@@H]2O[C@H](C)[C@@H](O)[C@H](N(C)C)[C@H]2O)[C@@H](CCOc2ccccc2)C[C@@H](C)C(=O)/C=C/C(C)=C/[C@@H]1CO[C@@H]1O[C@H](C)[C@@H](O)[C@@H](OC)[C@H]1OC
Concentration (Rattus norvegicus [1]): 5.6 µg/mL
Concentration (Mus musculus [2]): 0.2 µg/mL
MIC [3]: > 128 µg/mL
MIC (Streptococcus [4]): 32 µg/mL (≈ 37.6 µM)
MIC (Streptococcus [5]): 8 µg/mL (≈ 9.41 µM)
MIC (Streptococcus [6]): 8 µg/mL (≈ 9.41 µM)
MIC (Streptococcus [7]): 2 µg/mL (≈ 2.35 µM)
MIC (Streptococcus pyogenes [8]): 0.12 µg/mL (≈ 0.141 µM)
MIC (Staphylococcus aureus [9]): 0.25 µg/mL (≈ 0.294 µM)
MIC (Anaerococcus prevotii): 1 µg/mL (≈ 1.18 µM)
MIC [10]: 32 µg/mL (≈ 37.6 µM)
MIC [11]: 0.12 µg/mL (≈ 0.141 µM)
Concentration (Mus musculus [12]): 3.2 µg/mL
ED50 (Streptococcus pyogenes [13]): 9 mg/kg
ED50 (Streptococcus pneumoniae [14]): > 20 mg/kg
MIC (Bacteroides fragilis [15]): 1 µg/mL (≈ 1.18 µM)
MIC (Streptococcus sanguinis): 1 µg/mL (≈ 1.18 µM)
Concentration (Rattus norvegicus [16]): 3.9 µg/mL
ED50 (Staphylococcus aureus [17]): 4.2 mg/kg
MIC [18]: 1 µg/mL (≈ 1.18 µM)
MIC (Enterococcus faecium): 8 µg/mL (≈ 9.41 µM)
MIC (Collinsella aerofaciens): 2 µg/mL (≈ 2.35 µM)
MIC (Staphylococcus aureus [19]): 0.25 µg/mL (≈ 0.294 µM)
Concentration (Rattus norvegicus [20]): 3.4 µg/mL
MIC [21]: 0.25 µg/mL (≈ 0.294 µM)
MIC (Haemophilus influenzae [22]): 16 µg/mL (≈ 18.8 µM)
MIC (Streptococcus pneumoniae [23]): > 128 µg/mL
MIC (Clostridium perfringens): < 0.5 µg/mL
Concentration (Mus musculus [24]): 2.4 µg/mL
MIC (Streptococcus pneumoniae [25]): 1 µg/mL (≈ 1.18 µM)
ED50 (Staphylococcus aureus [26]): 17 mg/kg
ED50 (Streptococcus pyogenes [27]): 5 mg/kg
MIC (Streptococcus [28]): 0.25 µg/mL (≈ 0.294 µM)
MIC (Clostridium septicum): < 0.5 µg/mL
MIC (Eikenella corrodens): 1 µg/mL (≈ 1.18 µM)
MIC (Fusobacterium): 1 µg/mL (≈ 1.18 µM)
MIC (Haemophilus influenzae [29]): 16 µg/mL (≈ 18.8 µM)
MIC (Staphylococcus aureus [30]): 0.25 µg/mL (≈ 0.294 µM)
MIC (Streptococcus [31]): 8 µg/mL (≈ 9.41 µM)
Concentration (Mus musculus [32]): 6.5 µg/mL
MIC (Staphylococcus aureus [33]): 0.25 µg/mL (≈ 0.294 µM)
MIC [34]: 2 µg/mL (≈ 2.35 µM)
MIC (Haemophilus influenzae [35]): 32 µg/mL (≈ 37.6 µM)
Concentration (Mus musculus [36]): 13.1 µg/mL
MIC (Clostridioides difficile): < 0.5 µg/mL
Concentration (Rattus norvegicus [37]): 2.6 µg/mL
MIC (Bacteroides fragilis [38]): 1 µg/mL (≈ 1.18 µM)
MIC (Staphylococcus aureus [39]): 0.25 µg/mL (≈ 0.294 µM)
MIC (Streptococcus [40]): 16 µg/mL (≈ 18.8 µM)
Concentration (Mus musculus [41]): 2.7 µg/mL
MIC (Phocaeicola vulgatus): 1 µg/mL (≈ 1.18 µM)
Concentration (Mus musculus [42]): 8.9 µg/mL
MIC (Streptococcus viridans): > 128 µg/mL
ED50 (Streptococcus pneumoniae [43]): > 50 mg/kg
MIC [44]: 1 µg/mL (≈ 1.18 µM)
MIC (Staphylococcus aureus [45]): 0.25 µg/mL (≈ 0.294 µM)
MIC (Bacteroides fragilis [46]): 1 µg/mL (≈ 1.18 µM)
Concentration (Mus musculus [47]): 1.2 µg/mL
MIC [48]: 2 µg/mL (≈ 2.35 µM)
Concentration (Rattus norvegicus [49]): 4.8 µg/mL
MIC [50]: < 0.5 µg/mL
MIC (Streptococcus [51]): 4 µg/mL (≈ 4.71 µM)
Concentration (Mus musculus [52]): 11.5 µg/mL
MIC (Cutibacterium acnes): 8 µg/mL (≈ 9.41 µM)
MIC [53]: 1 µg/mL (≈ 1.18 µM)
Concentration (Mus musculus [54]): 1.2 µg/mL
MIC (Haemophilus influenzae [55]): 16 µg/mL (≈ 18.8 µM)
MIC [56]: 8 µg/mL (≈ 9.41 µM)
MIC (Chlamydia trachomatis): 0.25 µg/mL (≈ 0.294 µM)
